Calls of active or inactive are those of the source. No cut-off for these calls is given here.
Key:
HL-60 = experiment: Antiproliferative activity against human HL60 cells assessed as reduction in cell viability measured after 24 hrs; assay type: functional, cell-based; conditions: HL-60, 24 h
[1] = biological target: Mitogen-activated protein kinase 1 (Homo sapiens) (UniProt P28482); experiment: Inhibition of ERK2 (unknown origin) at 1 uM by Z'-Lyte assay relative to control
[2] = biological target: Mitogen-activated protein kinase 3 (Homo sapiens) (UniProt P27361); experiment: Inhibition of ERK1 (unknown origin) at 1 uM by Z'-Lyte assay relative to control
[3] = biological target: Mitogen-activated protein kinase 7 (Homo sapiens) (UniProt Q13164); experiment: Inhibition of ERK5 in human MKN74 cells harboring ERK1/2 siRNA assessed as reduction in ERK5 phosphorylation at 1 uM by Western blot analysis; assay type: cell-based
Outline: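 MKN-74 cells were transfected with ERK1/2-specific siRNA or negative-control siRNA, then exposed to compound. ERK1/2, p-ERK1/2, ERK5 and p-ERK5 were read by immunoblotting, with GAPDH as loading control.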

HeLa = experiment: Antiproliferative activity against human HeLa cells assessed as reduction in cell viability measured after 24 hrs; assay type: functional, cell-based
MKN-74 = experiment: Antiproliferative activity against human MKN74 cells assessed as reduction in cell viability measured after 24 hrs; assay type: functional, cell-based; conditions: MKN-74, 24 h
[4] = biological target: Mitogen-activated protein kinase 7 (Homo sapiens) (UniProt Q13164); experiment: Inhibition of ERK5 (unknown origin) at 1 uM by Z'-Lyte assay relative to control

Sequence of Mitogen-activated protein kinase 3 (Homo sapiens) (P27361 whole entry): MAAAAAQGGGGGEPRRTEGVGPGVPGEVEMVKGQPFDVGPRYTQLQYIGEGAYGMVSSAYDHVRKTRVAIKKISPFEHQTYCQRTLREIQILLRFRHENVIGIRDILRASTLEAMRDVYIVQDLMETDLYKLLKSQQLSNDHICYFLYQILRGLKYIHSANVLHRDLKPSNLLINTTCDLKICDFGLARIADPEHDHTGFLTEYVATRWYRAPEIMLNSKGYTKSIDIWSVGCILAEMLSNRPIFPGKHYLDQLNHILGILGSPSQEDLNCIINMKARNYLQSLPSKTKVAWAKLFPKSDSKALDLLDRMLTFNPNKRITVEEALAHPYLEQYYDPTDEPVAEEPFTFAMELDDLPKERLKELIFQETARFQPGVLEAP
Sequence of Mitogen-activated protein kinase 1 (Homo sapiens) (P28482 whole entry): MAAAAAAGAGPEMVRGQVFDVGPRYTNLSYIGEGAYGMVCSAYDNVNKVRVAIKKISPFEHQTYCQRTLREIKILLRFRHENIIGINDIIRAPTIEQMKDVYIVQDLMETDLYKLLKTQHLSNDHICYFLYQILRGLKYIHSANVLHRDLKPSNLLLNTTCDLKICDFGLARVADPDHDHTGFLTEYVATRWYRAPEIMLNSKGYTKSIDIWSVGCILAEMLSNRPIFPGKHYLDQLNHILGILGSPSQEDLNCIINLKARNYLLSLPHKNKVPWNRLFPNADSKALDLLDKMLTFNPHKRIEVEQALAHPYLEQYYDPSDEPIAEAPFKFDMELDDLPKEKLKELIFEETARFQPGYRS
Sequence of Mitogen-activated protein kinase 7 (Homo sapiens) (Q13164 2-816 limits assumed): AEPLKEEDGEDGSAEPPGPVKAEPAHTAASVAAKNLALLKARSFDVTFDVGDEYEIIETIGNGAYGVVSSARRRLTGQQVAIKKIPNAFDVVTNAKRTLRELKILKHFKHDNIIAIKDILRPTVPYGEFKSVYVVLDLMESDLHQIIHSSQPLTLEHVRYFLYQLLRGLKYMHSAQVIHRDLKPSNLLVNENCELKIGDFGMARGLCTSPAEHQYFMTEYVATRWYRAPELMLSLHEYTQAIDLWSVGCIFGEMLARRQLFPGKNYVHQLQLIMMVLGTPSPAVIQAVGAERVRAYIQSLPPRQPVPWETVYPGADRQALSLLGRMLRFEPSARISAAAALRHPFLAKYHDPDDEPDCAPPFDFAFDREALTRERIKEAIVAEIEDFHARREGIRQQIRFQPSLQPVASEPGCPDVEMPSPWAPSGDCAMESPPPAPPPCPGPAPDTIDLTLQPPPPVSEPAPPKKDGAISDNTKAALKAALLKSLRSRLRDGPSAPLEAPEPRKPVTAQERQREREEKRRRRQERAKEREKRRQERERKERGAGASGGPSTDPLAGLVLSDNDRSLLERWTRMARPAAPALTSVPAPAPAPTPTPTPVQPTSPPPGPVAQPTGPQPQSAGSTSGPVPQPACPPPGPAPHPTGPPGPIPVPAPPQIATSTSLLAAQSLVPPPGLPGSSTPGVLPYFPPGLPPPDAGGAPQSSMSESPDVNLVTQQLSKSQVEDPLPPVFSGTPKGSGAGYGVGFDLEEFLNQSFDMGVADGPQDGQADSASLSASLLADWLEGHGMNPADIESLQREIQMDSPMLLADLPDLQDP

| Structure (SMILES) | IC50 (HL-60) [µM] | inhibition [1] [%] | inhibition [2] [%] | inhibition [3] | IC50 (HeLa) [µM] | IC50 (MKN-74) [µM] | inhibition [4] [%] |
| --- | --- | --- | --- | --- | --- | --- | --- |
| NC(=O)c1c(NC(=O)c2ccc(C(F)(F)F)cc2)sc2c1CCN(C(=S)Nc1cc(C(F)(F)F)cc(C(F)(F)F)c1)C2 | 16.3 | 66 | 79.4 |  | 49 | 13.8 | 54.2 |
| CSc1ccccc1NC(=S)N1CCc2c(sc(NC(=O)c3ccccc3Cl)c2C(N)=O)C1 | 14.6 | 64.6 | 69.5 |  | 43.6 | 13.8 | 52.6 |
| Cc1ccc(C(=O)Nc2sc3c(c2C(N)=O)CCN(C(=S)Nc2ccccc2Cl)C3)cc1 | 8.43 | 82.8 | 83.2 |  | 26.2 | 11.3 | 50.4 |
| NC(=O)c1c(NC(=O)c2ccccc2Cl)sc2c1CCN(Cc1c(Cl)cccc1Cl)C2 | 4.85 | 78.1 | 57.8 |  | 28.8 | 4.74 | 61.9 |
| NC(=O)c1c(NC(=O)c2ccccc2C(F)(F)F)sc2c1CCN(C(=S)Nc1ccccc1Cl)C2 | 17.6 | 80.9 | 78.8 |  | 46.9 | 21.9 | 56.5 |

Continued by falling IC50 (HL-60), values first:

| IC50 (HL-60) [µM] | inhibition [1] [%] | inhibition [2] [%] | inhibition [3] | IC50 (HeLa) [µM] | IC50 (MKN-74) [µM] | inhibition [4] [%] | Structure (SMILES) |
| --- | --- | --- | --- | --- | --- | --- | --- |
| 25.5 | 85.5 | 82.5 |  | > 50 | 23.9 | 73.3 | NC(=O)c1c(NC(=O)c2ccccc2C(F)(F)F)sc2c1CCN(C(=S)Nc1ccccc1Br)C2 |
| 20.8 | 67.1 | 66.3 |  | > 50 | 20.5 | 53.5 | COc1ccccc1C(=O)Nc1sc2c(c1C(N)=O)CCN(C(=S)Nc1ccccc1Cl)C2 |
| 18.9 | 80 | 82 |  | > 50 | 22.4 | 85.5 | NC(=O)c1c(NC(=O)c2ccccc2I)sc2c1CCN(C(=S)Nc1ccccc1Br)C2 |
| 10.6 | < 50 | < 50 | Active | > 50 | > 50 |  | CCOc1cc(N2CCC(O)CC2)ccc1Nc1ncc2c(n1)N(C)c1ccccc1C(=O)N2C |
| 7.59 | 54.4 | 80.5 |  | > 50 | 7.09 | 57.4 | NC(=O)c1c(NC(=O)c2ccccc2Cl)sc2c1CCN(C(=S)Nc1ccc(C(F)(F)F)cc1)C2 |
| 1.06 | 99.2 | 98.8 | inactive | > 50 | > 50 | < 50 | O=C(Nc1ccc2[nH]nc(-c3ccncc3)c2c1)[C@@H]1CCN(CC(=O)N2CCN(c3ccc(-c4ncccn4)cc3)CC2)C1 |

Reference: ChEMBL document CHEMBL4342467, “Discovery of a Novel Dual-Target Inhibitor of ERK1 and ERK5 That Induces Regulated Cell Death to Overcome Compensatory Mechanism in Specific Tumor Types” (J Med Chem, 2020)
